Experimental data published in ChEMBL document CHEMBL5678810.
The source made the active and inactive calls. The rule behind the calls is not given here.

Legend:
[1] = target: Mitogen-activated protein kinase 10 (Homo sapiens) (UniProt P53779); test: Inhibition of T7 bacteriophage fused human JNK3 at 10 uM by KINOMEscan analysis relative to control; values are per cent of control
[2] = target: Serine/threonine-protein kinase LATS1 (Homo sapiens) (UniProt O95835); test: Inhibition of T7 bacteriophage fused human LATS1 at 10 uM by KINOMEscan analysis relative to control
[3] = target: Macrophage colony-stimulating factor 1 receptor (Homo sapiens) (UniProt P07333); test: Inhibition of T7 bacteriophage fused human CSF1R at 10 uM by KINOMEscan analysis relative to control; values are per cent of control
[4] = target: Serine/threonine-protein kinase pim-1 (Homo sapiens) (UniProt P11309); test: Inhibition of T7 bacteriophage fused human PIM1 at 10 uM by KINOMEscan analysis relative to control
[5] = target: Activin receptor type-1-like (Homo sapiens) (UniProt P37023); test: Inhibition of T7 bacteriophage fused human ACVRL1 at 10 uM by KINOMEscan analysis relative to control
[6] = target: cAMP-dependent protein kinase catalytic subunit beta (Homo sapiens) (UniProt P22694); test: Inhibition of T7 bacteriophage fused human PKAC-beta at 10 uM by KINOMEscan analysis relative to control
[7] = target: RAC-gamma serine/threonine-protein kinase (Homo sapiens) (UniProt Q9Y243); test: Inhibition of T7 bacteriophage fused human AKT3 at 10 uM by KINOMEscan analysis relative to control
[8] = test system: Hepatocyte growth factor receptor (Homo sapiens), P08581 [Y1235D]; test: Inhibition of T7 bacteriophage fused human MET Y1235D mutant at 10 uM by KINOMEscan analysis relative to control
[9] = target: Serine/threonine-protein kinase PAK 3 (Homo sapiens) (UniProt O75914); test: Inhibition of T7 bacteriophage fused human PAK3 at 10 uM by KINOMEscan analysis relative to control
[10] = target: Proto-oncogene tyrosine-protein kinase receptor Ret (Homo sapiens) (UniProt P07949); test: Inhibition of T7 bacteriophage fused human RET at 10 uM by KINOMEscan analysis relative to control
[11] = target: Citron Rho-interacting kinase (Homo sapiens) (UniProt O14578); test: Inhibition of T7 bacteriophage fused human CIT at 10 uM by KINOMEscan analysis relative to control; values are per cent of control
[12] = target: Casein kinase I isoform gamma-3 (Homo sapiens) (UniProt Q9Y6M4); test: Inhibition of T7 bacteriophage fused human CSNK1G3 at 10 uM by KINOMEscan analysis relative to control; values are per cent of control
[13] = target: Calcium/calmodulin-dependent protein kinase type 1G (Homo sapiens) (UniProt Q96NX5); test: Inhibition of T7 bacteriophage fused human CAMK1G at 10 uM by KINOMEscan analysis relative to control
[14] = target: Ephrin type-B receptor 4 (Homo sapiens) (UniProt P54760); test: Inhibition of T7 bacteriophage fused human EPHB4 at 10 uM by KINOMEscan analysis relative to control
[15] = target: Cyclin-dependent kinase 17 (Homo sapiens) (UniProt Q00537); test: Inhibition of T7 bacteriophage fused human PCTK2 at 10 uM by KINOMEscan analysis relative to control
[16] = target: Serine/threonine-protein kinase PLK4 (Homo sapiens) (UniProt O00444); test: Inhibition of T7 bacteriophage fused human PLK4 at 10 uM by KINOMEscan analysis relative to control
[17] = target: Receptor-type tyrosine-protein kinase FLT3 (Homo sapiens) (UniProt P36888); test: Inhibition of T7 bacteriophage fused human FLT3 at 10 uM by KINOMEscan analysis relative to control
[18] = target: Ribosomal protein S6 kinase alpha-1 (Homo sapiens) (UniProt Q15418); test: Inhibition of T7 bacteriophage fused human N-terminal RSK1 Kinase domain-1 at 10 uM by KINOMEscan analysis relative to control
[19] = target: Serine/threonine-protein kinase D3 (Homo sapiens) (UniProt O94806); test: Inhibition of T7 bacteriophage fused human PRKD3 at 10 uM by KINOMEscan analysis relative to control
[20] = target: G protein-coupled receptor kinase 4 (Homo sapiens) (UniProt P32298); test: Inhibition of T7 bacteriophage fused human GRK4 at 10 uM by KINOMEscan analysis relative to control; values are per cent of control
[21] = target: Ephrin type-A receptor 8 (Homo sapiens) (UniProt P29322); test: Inhibition of T7 bacteriophage fused human EPHA8 at 10 uM by KINOMEscan analysis relative to control; values are per cent of control
[22] = target: Phosphorylase b kinase gamma catalytic chain, liver/testis isoform (Homo sapiens) (UniProt P15735); test: Inhibition of T7 bacteriophage fused human PHKG2 at 10 uM by KINOMEscan analysis relative to control
[23] = target: Dual specificity mitogen-activated protein kinase kinase 4 (Homo sapiens) (UniProt P45985); test: Inhibition of T7 bacteriophage fused human MEK4 at 10 uM by KINOMEscan analysis relative to control
[24] = test system: Proto-oncogene tyrosine-protein kinase receptor Ret (Homo sapiens), P07949 [V804L]; test: Inhibition of T7 bacteriophage fused human RET V804L mutant at 10 uM by KINOMEscan analysis relative to control
[25] = target: Mitogen-activated protein kinase kinase kinase 1 (Homo sapiens) (UniProt Q13233); test: Inhibition of T7 bacteriophage fused human MAP3K1 at 10 uM by KINOMEscan analysis relative to control; values are per cent of control
[26] = target: Serine/threonine-protein kinase 38-like (Homo sapiens) (UniProt Q9Y2H1); test: Inhibition of T7 bacteriophage fused human NDR2 at 10 uM by KINOMEscan analysis relative to control
[27] = target: Casein kinase I isoform alpha-like (Homo sapiens) (UniProt Q8N752); test: Inhibition of T7 bacteriophage fused human CSNK1A1L at 10 uM by KINOMEscan analysis relative to control
[28] = test system: Leucine-rich repeat serine/threonine-protein kinase 2 (Homo sapiens), Q5S007 [A2016T]; test: Inhibition of drug-resistant GFP-tagged LRRK2 A2016T mutant phosphorylation at Ser910 residue (unknown origin) transfected in HEK293 cells upto 3 uM incubated for 90 mins by immunoblot analysis; assay type: cell-based
Method in brief: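 HEK293 cells stably expressing GFP-LRRK2 variants, grown in DMEM with 10% FBS, 2 mM glutamine and penicillin/streptomycin. Compound added from DMSO stock (final DMSO ≤1%) at increasing concentrations for 90 min, DMSO control. Cells were PBS-washed and lysed in Triton X-100 lysis buffer. Lysates were run on 8% SDS-PAGE and immunoblotted with rabbit monoclonals against pSer910, pSer935 and total LRRK2.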

Sequence of Calcium/calmodulin-dependent protein kinase type 1G (Homo sapiens) (Q96NX5 whole entry, the tested form may be a part): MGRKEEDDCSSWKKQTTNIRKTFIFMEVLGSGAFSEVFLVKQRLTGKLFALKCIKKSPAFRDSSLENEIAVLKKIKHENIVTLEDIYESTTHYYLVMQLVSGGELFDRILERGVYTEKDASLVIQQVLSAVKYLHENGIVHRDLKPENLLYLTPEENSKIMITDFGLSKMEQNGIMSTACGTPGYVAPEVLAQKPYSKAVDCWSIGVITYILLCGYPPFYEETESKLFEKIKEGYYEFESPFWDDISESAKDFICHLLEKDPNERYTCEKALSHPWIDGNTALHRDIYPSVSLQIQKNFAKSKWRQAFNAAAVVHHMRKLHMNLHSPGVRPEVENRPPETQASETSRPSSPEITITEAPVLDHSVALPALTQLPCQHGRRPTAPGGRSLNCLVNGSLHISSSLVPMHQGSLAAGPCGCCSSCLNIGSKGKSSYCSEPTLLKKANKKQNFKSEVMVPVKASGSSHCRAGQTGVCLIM
Sequence of Serine/threonine-protein kinase pim-1 (Homo sapiens) (P11309 whole entry, looked up, the tested form may be a part): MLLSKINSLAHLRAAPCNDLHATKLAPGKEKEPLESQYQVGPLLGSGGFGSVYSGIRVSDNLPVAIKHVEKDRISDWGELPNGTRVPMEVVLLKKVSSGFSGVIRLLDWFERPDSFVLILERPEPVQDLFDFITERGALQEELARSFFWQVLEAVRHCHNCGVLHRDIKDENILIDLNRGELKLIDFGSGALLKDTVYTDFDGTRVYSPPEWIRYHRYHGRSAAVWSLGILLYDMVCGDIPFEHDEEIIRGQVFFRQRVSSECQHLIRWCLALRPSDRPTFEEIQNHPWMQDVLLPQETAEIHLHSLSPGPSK
Sequence of Macrophage colony-stimulating factor 1 receptor (Homo sapiens) (P07333 whole entry, the tested form may be a part): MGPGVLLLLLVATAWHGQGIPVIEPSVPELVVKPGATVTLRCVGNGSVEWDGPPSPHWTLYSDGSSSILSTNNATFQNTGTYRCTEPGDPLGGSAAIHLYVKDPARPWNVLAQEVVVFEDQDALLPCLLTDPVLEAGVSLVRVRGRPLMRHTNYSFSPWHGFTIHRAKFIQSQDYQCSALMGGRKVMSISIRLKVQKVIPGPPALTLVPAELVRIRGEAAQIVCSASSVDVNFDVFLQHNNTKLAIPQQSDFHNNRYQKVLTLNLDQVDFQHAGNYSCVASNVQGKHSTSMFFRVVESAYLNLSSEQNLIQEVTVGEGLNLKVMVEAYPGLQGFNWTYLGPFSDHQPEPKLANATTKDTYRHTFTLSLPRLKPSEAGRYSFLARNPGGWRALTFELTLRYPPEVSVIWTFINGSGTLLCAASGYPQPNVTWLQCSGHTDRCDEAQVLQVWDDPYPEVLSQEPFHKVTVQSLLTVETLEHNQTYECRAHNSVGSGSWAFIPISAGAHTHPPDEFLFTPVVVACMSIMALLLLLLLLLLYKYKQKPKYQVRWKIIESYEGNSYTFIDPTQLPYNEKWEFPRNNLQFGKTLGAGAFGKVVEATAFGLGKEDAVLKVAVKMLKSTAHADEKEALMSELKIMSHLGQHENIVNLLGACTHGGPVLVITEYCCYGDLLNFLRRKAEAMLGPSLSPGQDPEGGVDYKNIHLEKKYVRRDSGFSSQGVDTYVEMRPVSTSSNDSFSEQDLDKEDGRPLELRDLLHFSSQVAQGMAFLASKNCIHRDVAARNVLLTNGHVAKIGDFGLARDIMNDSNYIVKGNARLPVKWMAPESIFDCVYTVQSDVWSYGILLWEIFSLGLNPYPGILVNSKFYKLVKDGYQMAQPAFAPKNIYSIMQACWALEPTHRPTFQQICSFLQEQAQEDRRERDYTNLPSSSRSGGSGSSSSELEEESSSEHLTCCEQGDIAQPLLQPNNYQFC
Sequence of Serine/threonine-protein kinase D3 (Homo sapiens) (O94806 whole entry, the tested form may be a part): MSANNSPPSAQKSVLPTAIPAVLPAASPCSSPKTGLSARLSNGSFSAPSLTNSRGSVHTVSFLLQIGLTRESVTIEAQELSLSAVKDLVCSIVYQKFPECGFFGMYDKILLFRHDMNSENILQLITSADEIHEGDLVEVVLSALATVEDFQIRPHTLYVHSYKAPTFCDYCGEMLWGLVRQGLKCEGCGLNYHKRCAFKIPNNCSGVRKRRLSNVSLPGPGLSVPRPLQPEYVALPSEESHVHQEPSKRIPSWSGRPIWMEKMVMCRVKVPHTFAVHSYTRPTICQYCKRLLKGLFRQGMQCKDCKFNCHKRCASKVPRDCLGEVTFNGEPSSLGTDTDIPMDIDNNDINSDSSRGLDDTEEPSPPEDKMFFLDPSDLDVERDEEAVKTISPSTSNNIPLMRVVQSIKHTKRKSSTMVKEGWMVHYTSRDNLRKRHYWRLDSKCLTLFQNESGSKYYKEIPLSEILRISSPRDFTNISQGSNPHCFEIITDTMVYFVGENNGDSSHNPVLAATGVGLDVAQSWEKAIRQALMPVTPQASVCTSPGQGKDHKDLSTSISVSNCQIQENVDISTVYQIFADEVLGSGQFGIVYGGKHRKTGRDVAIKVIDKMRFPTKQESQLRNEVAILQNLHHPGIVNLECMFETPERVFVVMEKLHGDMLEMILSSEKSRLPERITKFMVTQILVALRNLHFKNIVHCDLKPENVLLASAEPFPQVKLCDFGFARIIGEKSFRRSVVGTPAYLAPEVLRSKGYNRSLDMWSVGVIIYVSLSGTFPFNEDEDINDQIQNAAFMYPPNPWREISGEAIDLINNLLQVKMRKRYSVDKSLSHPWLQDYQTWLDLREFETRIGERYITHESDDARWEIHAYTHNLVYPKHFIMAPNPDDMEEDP
Sequence of Proto-oncogene tyrosine-protein kinase receptor Ret (Homo sapiens), P07949 [V804L] (P07949 whole entry V804L, the tested form may be a part): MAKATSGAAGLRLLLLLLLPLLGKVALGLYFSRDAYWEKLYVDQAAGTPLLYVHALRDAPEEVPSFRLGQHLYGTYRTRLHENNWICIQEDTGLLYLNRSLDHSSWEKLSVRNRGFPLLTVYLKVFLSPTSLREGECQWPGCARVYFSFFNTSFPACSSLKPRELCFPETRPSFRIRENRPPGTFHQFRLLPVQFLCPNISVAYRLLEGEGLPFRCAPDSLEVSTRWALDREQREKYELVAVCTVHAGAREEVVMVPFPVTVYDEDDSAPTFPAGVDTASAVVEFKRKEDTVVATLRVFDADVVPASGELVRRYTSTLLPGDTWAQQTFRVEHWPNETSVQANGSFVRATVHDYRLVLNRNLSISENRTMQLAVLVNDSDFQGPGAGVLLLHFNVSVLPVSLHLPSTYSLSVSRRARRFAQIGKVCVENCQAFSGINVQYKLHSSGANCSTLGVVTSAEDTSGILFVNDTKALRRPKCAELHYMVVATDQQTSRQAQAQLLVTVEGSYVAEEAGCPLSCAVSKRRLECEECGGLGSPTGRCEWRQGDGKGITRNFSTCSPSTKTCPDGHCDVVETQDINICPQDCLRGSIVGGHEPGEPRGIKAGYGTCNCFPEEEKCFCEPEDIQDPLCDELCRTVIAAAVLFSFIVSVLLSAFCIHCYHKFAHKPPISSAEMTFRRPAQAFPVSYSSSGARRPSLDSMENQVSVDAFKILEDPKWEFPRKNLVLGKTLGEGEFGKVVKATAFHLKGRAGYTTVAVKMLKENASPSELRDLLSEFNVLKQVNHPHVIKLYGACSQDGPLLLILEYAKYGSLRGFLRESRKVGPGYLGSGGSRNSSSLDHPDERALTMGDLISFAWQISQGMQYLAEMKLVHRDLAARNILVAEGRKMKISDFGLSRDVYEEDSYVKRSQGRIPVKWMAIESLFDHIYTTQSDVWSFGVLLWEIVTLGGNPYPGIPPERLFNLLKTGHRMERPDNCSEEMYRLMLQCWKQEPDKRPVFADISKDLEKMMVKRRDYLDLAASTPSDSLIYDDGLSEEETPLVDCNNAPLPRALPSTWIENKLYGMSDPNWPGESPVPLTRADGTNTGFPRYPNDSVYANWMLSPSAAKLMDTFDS
Sequence of Serine/threonine-protein kinase LATS1 (Homo sapiens) (O95835 whole entry, the tested form may be a part): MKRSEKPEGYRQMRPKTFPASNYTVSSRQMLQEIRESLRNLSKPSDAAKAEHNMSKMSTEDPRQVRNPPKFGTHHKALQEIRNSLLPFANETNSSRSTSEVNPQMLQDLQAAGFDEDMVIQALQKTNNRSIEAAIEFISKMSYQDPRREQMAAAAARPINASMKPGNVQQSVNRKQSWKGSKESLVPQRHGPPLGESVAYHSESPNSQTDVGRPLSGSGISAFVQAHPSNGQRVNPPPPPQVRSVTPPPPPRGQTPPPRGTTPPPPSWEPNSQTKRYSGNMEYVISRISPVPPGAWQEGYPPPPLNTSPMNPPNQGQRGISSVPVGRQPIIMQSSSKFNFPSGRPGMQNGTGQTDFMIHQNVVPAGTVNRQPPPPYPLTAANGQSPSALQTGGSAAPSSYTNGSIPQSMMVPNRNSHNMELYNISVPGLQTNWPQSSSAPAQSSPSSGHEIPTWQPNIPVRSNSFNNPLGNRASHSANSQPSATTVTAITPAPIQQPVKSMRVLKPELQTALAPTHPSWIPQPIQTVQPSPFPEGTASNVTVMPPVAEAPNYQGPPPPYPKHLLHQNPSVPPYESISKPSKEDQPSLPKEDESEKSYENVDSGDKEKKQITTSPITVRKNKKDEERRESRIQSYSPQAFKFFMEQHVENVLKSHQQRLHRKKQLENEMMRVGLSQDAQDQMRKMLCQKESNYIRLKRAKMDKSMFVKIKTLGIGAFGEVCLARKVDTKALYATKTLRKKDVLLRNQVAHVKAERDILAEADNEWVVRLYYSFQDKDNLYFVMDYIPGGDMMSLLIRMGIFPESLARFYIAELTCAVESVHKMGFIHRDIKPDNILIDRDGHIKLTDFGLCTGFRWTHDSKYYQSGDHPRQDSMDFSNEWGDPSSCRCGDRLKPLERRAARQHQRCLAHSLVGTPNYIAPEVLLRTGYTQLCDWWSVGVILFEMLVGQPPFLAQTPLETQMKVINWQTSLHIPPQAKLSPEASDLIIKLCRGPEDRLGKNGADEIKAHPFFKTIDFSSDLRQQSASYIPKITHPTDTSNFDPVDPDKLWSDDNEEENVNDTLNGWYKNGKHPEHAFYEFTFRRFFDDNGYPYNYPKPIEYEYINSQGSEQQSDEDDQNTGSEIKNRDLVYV

Compound `COc1cc(N2CCC(N3CCN(C)CC3)CC2)ccc1Nc1ncc2c(n1)N(C)c1ccccc1C(=O)N2C` has a residual activity [1] of 77%, an inhibition [2] of 100% and a residual activity [3] of 98%. The inhibition [4] was 100%, the inhibition [5] was 100% and the inhibition [6] was 100%. It also gave an inhibition [7] of 100%, an inhibition [8] of 100% and an inhibition [9] of 83%. For the same compound, the inhibition [10] was 100%, the residual activity [11] was 99% and the residual activity [12] was 93%. For the same compound, the inhibition [13] was 74%, the inhibition [14] was 100% and the inhibition [15] was 83%. For the same compound, the inhibition [16] was 0%, the inhibition [17] was 100% and the inhibition [18] was 73%. The inhibition [19] was 42%, the residual activity [20] was 86% and the residual activity [21] was 80%. The inhibition [22] was 33%, the inhibition [23] was 100% and the inhibition [24] was 89%. The residual activity [25] was 95%, the inhibition [26] was 100% and the inhibition [27] was 100%.
`CCOc1cc(C(=O)N2CCC(N3CCN(C)CC3)CC2)ccc1Nc1ncc2c(n1)N(C1CCCC1)c1ccccc1C(=O)N2C` was tested, and the inhibition [28] was “inactive”.
